Data taken from ChEMBL document CHEMBL3593169, “Cytotoxic Homoisoflavones from the Bulbs of Bellevalia eigii” (J Nat Prod, 2015).
In brackets after ≈: the same amount, converted by molar mass. Activity calls are given as the source filed them. No cut-off for these calls is given here.

Key:
[1] = test system: MDA-MB-435; assay: Cytotoxicity against human MDA-MB-435 cells assessed as reduction in cell growth incubated for 72 hrs; type: functional, cell-based; conditions: MDA-MB-435, 72 h
Method in brief: (§1)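 Cells grown in RPMI 1640 with 10% FBS, penicillin and streptomycin at 37 °C, 5% CO2. Log-phase cells trypsinized, washed twice, seeded at about 5,000 per well and left overnight. Compounds in DMSO added for 72 h at 37 °C. Viability read by MTS-type absorbance assay (CellTiter 96 AQueous One). IC50 in μM relative to DMSO control. Vinblastine as positive control.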

[2] = test system: HT-29; assay: Cytotoxicity against human HT-29 cells assessed as reduction in cell growth incubated for 72 hrs; type: functional, cell-based; conditions: HT-29, 72 h; method in brief: as §1
[3] = test system: Staphylococcus aureus; assay: Antimicrobial activity against Staphylococcus aureus incubated for 4 days by broth microdilution method; type: functional
Method in brief: (§2)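 Broth microdilution in 1/10-strength BHIB+S; 2-fold compound dilution series inoculated with cell suspension. Incubated 4 days; growth scored visually by turbidity. MIC taken as lowest concentration with no turbidity relative to negative control. Each compound run in triplicate.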

[4] = test system: Escherichia coli; assay: Antimicrobial activity against Escherichia coli incubated for 4 days by broth microdilution method; type: functional; method in brief: as §2
[5] = test system: Mycolicibacterium smegmatis; assay: Antimicrobial activity against Mycobacterium smegmatis incubated for 4 days by broth microdilution method; type: functional; method in brief: as §2
[6] = test system: Candida albicans; assay: Antimicrobial activity against Candida albicans incubated for 4 days by broth microdilution method; type: functional; method in brief: as §2
[7] = test system: Aspergillus niger; assay: Antimicrobial activity against Aspergillus niger incubated for 4 days by broth microdilution method; type: functional; method in brief: as §2

Row | SMILES | IC50 [1] [µM] | IC50 [2] [µM] | MIC [3] | MIC [4] | MIC [5] | MIC [6] | MIC [7] | MIC ([4]; 96 h) [µg/mL] | MIC ([3]; 96 h) [µg/mL] | MIC ([5]; 96 h) [µg/mL] | MIC ([6]; 96 h) [µg/mL] | MIC ([7]; 96 h) [µg/mL]
1 | COc1cc(O)c2c(c1OC)OC[C@@H](Cc1ccc(O)c(O)c1)C2=O | > 20 | > 20 | inactive | inactive | inactive | inactive | inactive | – | – | – | – | –
2 | COc1cc2c(c(O)c1O)C(=O)[C@H](Cc1ccc(O)cc1)CO2 | > 20 | > 20 | inactive | inactive | inactive | inactive | inactive | – | – | – | – | –
3 | O=C1/C(=C/c2ccc(O)cc2)COc2cc(O)cc(O)c21 | > 20 | > 20 | inactive | inactive | inactive | inactive | inactive | – | – | – | – | –
4 | COc1cc(O)c2c(c1OC)OC/C(=C\c1ccc(O)cc1)C2=O | 13.2 | > 20 | inactive | inactive | inactive | inactive | inactive | – | – | – | – | –
5 | COc1cc(O)c2c(c1)OC[C@@](O)(Cc1ccc(O)cc1)C2=O | > 20 | > 20 | inactive | inactive | inactive | inactive | inactive | – | – | – | – | –
6 | CC1(C)S[C@@H]2[C@H](NC(=O)[C@H](N)c3ccccc3)C(=O)N2[C@H]1C(=O)O [AMPICILLIN] | – | – | – | – | – | – | – | 8 (≈ 22.9 µM) | – | – | – | –
7 | COc1cc(O)c2c(c1OC)OC/C(=C\c1ccc(O)c(O)c1)C2=O | 4.6 | > 20 | – | – | – | – | – | > 93 | 93 (≈ 270 µM) | 47 (≈ 137 µM) | > 93 | > 93
8 | O=C1c2c(O)cc(O)cc2OC[C@H]1Cc1ccc(O)c(O)c1 | > 20 | > 20 | inactive | inactive | inactive | inactive | inactive | – | – | – | – | –
9 | CN[C@H](CC(C)C)C(=O)N[C@H]1C(=O)N[C@@H](CC(N)=O)C(=O)N[C@H]2C(=O)N[C@H]3C(=O)N[C@H](C(=O)N[C@H](C(=O)O)c4cc(O)cc(O)c4-c4cc3ccc4O)[C@H](O)c3ccc(c(Cl)c3)Oc3cc2cc(c3O[C@@H]2O[C@H](CO)[C@@H](O)[C@H](O)[C@H]2O[C@H]2C[C@](C)(N)[C@H](O)[C@H](C)O2)Oc2ccc(cc2Cl)[C@H]1O [VANCOMYCIN] | – | – | – | – | – | – | – | – | 0.25 (≈ 0.173 µM) | – | – | –
10 | C[C@@H]1[C@H](O)[C@@H](C)/C=C/C=C/C=C/C=C/C=C/C=C/C=C/[C@H](O[C@@H]2O[C@H](C)[C@@H](O)[C@H](N)[C@@H]2O)C[C@@H]2O[C@](O)(C[C@@H](O)C[C@@H](O)[C@H](O)CC[C@@H](O)C[C@@H](O)CC(=O)O[C@H]1C)C[C@H](O)[C@H]2C(=O)O [AMPHOTERICIN B] | – | – | – | – | – | – | – | – | – | – | 16 (≈ 17.3 µM) | 31 (≈ 33.5 µM)
11 | COc1c(O)cc(O)c2c1OC/C(=C\c1ccc(O)cc1)C2=O | > 20 | > 20 | – | – | – | – | – | > 48 | > 48 | 24 (≈ 76.4 µM) | > 48 | > 48
12 | COc1cc(O)c2c(c1OC)OCCC2=O | > 20 | > 20 | inactive | inactive | inactive | inactive | inactive | – | – | – | – | –
13 | COc1cc(O)c2c(c1OC)OC[C@@H](Cc1ccc(O)cc1)C2=O | > 20 | > 20 | inactive | inactive | inactive | inactive | inactive | – | – | – | – | –
14 | COc1cc2c(cc1O)C[C@]21COc2cc(O)cc(O)c2C1=O | > 20 | > 20 | inactive | inactive | inactive | inactive | inactive | – | – | – | – | –
15 | COc1ccc(C[C@@H]2COc3c(OC)c(OC)cc(O)c3C2=O)cc1O | 1.1 | 17.3 | inactive | inactive | inactive | inactive | inactive | – | – | – | – | –
16 | COc1cc(/C=C/C(=O)NCCc2ccc(O)cc2)ccc1O [N-TRANS-FERULOYL TYRAMINE] | > 20 | > 20 | inactive | inactive | inactive | inactive | inactive | – | – | – | – | –
17 | CC[C@]1(O)C[C@@H]2CN(CCc3c([nH]c4ccccc34)[C@@](C(=O)OC)(c3cc4c(cc3OC)N(C)[C@H]3[C@@](O)(C(=O)OC)[C@H](OC(C)=O)[C@]5(CC)C=CCN6CC[C@]43[C@@H]65)C2)C1 [VINBLASTINE] | 0.0005 | 0.0045 | – | – | – | – | – | – | – | – | – | –
18 | O=C(O)c1cn(C2CC2)c2cc(N3CCNCC3)c(F)cc2c1=O [CIPROFLOXACIN] | – | – | – | – | – | – | – | – | – | 2 (≈ 6.04 µM) | – | –
19 | COc1c(O)c(O)c2c(c1OC)OC[C@@H](Cc1ccc(O)cc1)C2=O | > 20 | > 20 | inactive | inactive | inactive | inactive | inactive | – | – | – | – | –
20 | COc1cc(O)c2c(c1O)OC[C@@H](Cc1ccc(O)cc1)C2=O | > 20 | > 20 | inactive | inactive | inactive | inactive | inactive | – | – | – | – | –
21 | COc1ccc(C[C@@H]2COc3cc(O)cc(O)c3C2=O)cc1O | 1 | > 20 | – | – | – | – | – | > 138 | > 138 | 17 (≈ 53.7 µM) | > 138 | > 138
22 | CS/C=C/C(=O)OC[C@H](O)c1ccccc1 | > 20 | > 20 | inactive | inactive | inactive | inactive | inactive | – | – | – | – | –
23 | O=C1c2c(O)cc(O)cc2OC[C@H]1Cc1ccc(O)cc1 | > 20 | > 20 | – | – | – | – | – | > 125 | > 125 | 63 (≈ 220 µM) | > 125 | > 125
